This passage reports inhibition results from ChEMBL document CHEMBL2417552, “Screen of pseudopeptidic inhibitors of human sirtuins 1-3: two lead compounds with antiproliferative effects in cancer cells” (J Med Chem, 2013).

Assay [1] deals with T1, NAD-dependent protein deacetylase sirtuin-2 (Homo sapiens) (UniProt Q8IXJ6).
T1 sequence (whole entry): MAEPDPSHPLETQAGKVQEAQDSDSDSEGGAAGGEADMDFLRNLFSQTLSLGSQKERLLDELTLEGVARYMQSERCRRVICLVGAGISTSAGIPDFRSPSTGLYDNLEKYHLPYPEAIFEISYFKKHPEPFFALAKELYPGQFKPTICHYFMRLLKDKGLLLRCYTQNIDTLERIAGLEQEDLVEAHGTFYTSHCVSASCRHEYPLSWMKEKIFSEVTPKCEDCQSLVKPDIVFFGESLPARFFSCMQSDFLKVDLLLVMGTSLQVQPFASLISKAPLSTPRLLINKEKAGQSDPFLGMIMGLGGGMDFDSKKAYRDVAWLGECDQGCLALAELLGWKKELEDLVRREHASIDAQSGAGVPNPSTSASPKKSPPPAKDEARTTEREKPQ
The assay is described as follows: Inhibition of human recombinant GST-tagged SIRT2 using KI179 as substrate at 50 uM preincubated for 5 mins followed by enzyme addition measured after 1 hr by fluorescence assay relative to control. An outline of the steps: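 Recombinant GST-SIRT2, Fluor de Lys assay in SIRT assay buffer. Acetylated peptide KI179 at 0.7 Km (Km 198 µM) and NAD+ at 0.9 Km (reported Km 547 µM). Buffer, substrate, NAD+ and compound in DMSO preincubated 5 min at room temperature. Enzyme added to start; 1 h at 37 °C. Developer with 2 mM nicotinamide added; 45 min at 37 °C; fluorescence read. Mean ± SD, ≥3 experiments.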

For assay [2], the target named is T2, NAD-dependent protein deacetylase sirtuin-3, mitochondrial (Homo sapiens) (UniProt Q9NTG7).
T2 sequence (whole entry): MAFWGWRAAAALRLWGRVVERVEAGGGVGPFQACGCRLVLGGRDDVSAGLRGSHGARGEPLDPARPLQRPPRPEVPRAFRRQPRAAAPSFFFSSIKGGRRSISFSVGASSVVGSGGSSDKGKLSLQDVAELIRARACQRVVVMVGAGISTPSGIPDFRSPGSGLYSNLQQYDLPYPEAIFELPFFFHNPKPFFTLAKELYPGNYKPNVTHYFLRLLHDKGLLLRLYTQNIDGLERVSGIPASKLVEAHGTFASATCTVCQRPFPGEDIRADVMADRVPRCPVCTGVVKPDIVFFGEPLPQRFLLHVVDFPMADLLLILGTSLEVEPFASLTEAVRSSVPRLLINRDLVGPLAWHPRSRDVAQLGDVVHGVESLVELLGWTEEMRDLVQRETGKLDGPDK
The conditions noted are these: at 50 µM.

For assay [3], the target named is T3, NAD-dependent protein deacetylase sirtuin-1 (Homo sapiens) (UniProt Q96EB6).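 Further: recombinant GST-tagged human SIRT1 enzyme assay with KI177 substrate, fluorescence read 1 h after enzyme addition, inhibition expressed relative to control.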
T3 sequence (whole entry): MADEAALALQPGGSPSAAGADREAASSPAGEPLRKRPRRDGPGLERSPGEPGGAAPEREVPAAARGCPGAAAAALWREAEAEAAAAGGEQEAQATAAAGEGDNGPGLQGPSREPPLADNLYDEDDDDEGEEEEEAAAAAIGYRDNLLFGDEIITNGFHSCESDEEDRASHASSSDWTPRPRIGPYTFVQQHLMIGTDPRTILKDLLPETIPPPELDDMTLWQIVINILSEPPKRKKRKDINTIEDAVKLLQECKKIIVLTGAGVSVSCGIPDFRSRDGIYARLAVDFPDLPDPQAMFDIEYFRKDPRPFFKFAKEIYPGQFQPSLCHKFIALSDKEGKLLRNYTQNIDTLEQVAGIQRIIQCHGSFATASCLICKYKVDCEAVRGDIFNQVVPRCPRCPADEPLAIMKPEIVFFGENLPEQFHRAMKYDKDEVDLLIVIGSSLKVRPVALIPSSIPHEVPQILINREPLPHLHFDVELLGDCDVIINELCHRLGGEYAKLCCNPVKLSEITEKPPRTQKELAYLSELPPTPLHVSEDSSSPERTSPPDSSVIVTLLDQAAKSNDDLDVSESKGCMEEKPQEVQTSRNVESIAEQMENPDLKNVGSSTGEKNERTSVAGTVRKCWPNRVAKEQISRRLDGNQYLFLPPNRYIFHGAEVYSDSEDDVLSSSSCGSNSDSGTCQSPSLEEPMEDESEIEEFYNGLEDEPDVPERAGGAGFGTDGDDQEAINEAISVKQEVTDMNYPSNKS
The conditions noted are these: at 50 µM.

The structures appear in SMILES notation.

As to `CC(=S)NCCCC[C@H](NC(=O)CCc1ccccc1)C(=O)NCC(=O)c1ccccc1`, the inhibition worked out at 65% in assay [1], 68% in assay [2] and 96% in assay [3].
On to `CC(=S)NCCCC[C@H](NC(=O)CCc1ccccc1F)C(=O)Nc1cccnc1`, for which the inhibition in assay [1] was determined as 74%; in assay [2], 72%; in assay [3], 94%.
In the case of `CC(=S)NCCCC[C@H](NC(=O)CCCCCCc1ccccc1)C(=O)NCc1ccccc1`, the inhibition in assay [1] was determined as 74%; in assay [2] it was 87%; in assay [3], 99%.
Take `CC(=S)NCCCC[C@H](NC(=O)OCc1ccccc1)C(=O)Nc1ccccc1`: the inhibition is 81% in assay [1], 62% in assay [2] and 83% in assay [3].
`CC(=S)NCCCC[C@H](NC(=O)CN(C)C)C(=O)Nc1ccccc1`: the figures for the inhibition in assay [1], in assay [2] and in assay [3] were 18%, 16% and 62%, respectively.
As to `CC(=S)NCCCC[C@H](NC(=O)OCc1ccccc1)C(=O)NCC(=O)c1ccccc1`, the values for the inhibition in assay [1], in assay [2] and in assay [3] were 94%, 74% and 97%, respectively.
`CC(=S)NCCCC[C@H](NC(=O)CCc1cccnc1)C(=O)Nc1ccccc1`: the inhibition in assay [1] was 39%; in assay [2], 44%; in assay [3] it was 82%.
For `CC(=S)NCCCC[C@H](NC(=O)OCc1ccccc1)C(=O)NCc1ccccc1` the same measures were 67%, 71% and 91%.
The corresponding values for `CC(=S)NCCCC[C@H](NC(=O)OCc1ccccc1)C(=O)NCCc1c[nH]c2ccccc12` are 61%, 46% and 85%.
Take `CC(=S)NCCCC[C@H](NC(=O)[C@@H]1CCCN1C(=O)OC(C)(C)C)C(=O)NCCc1cccnc1`: the inhibition stood at 49% in assay [1], 68% in assay [2] and 66% in assay [3].
In the case of `CC(=S)NCCCC[C@H](NC(=O)OCc1ccccc1)C(=O)Nc1cccnc1`, the inhibition in assay [1] was determined as 70%; in assay [2] it was 59%; in assay [3] it was 84%.
For the compound `CC(=S)NCCCC[C@H](NC(=O)OCc1ccccc1)C(=O)N[C@@H](C)C(N)=O`, the inhibition amounted to 86% in assay [1], 85% in assay [2] and 96% in assay [3].
For `CC(=S)NCCCC[C@H](NC(=O)OC(C)(C)C)C(=O)NCC(=O)c1ccccc1` the same measures were 87%, 63% and 91%.
The corresponding values for `CC(=S)NCCCC[C@H](NC(=O)CCCCCc1ccccc1)C(=O)NCC(=O)c1ccccc1` are 83%, 82% and 98%.
Take `CC(=S)NCCCC[C@H](NC(=O)[C@@H]1C[C@@H](O)CN1C(=O)OCc1ccccc1)C(=O)Nc1ccccc1`: the values for the inhibition in assay [1], in assay [2] and in assay [3] were 54%, 69% and 90%, respectively.
In the case of `CC(=S)NCCCC[C@H](NC(=O)[C@@H]1CCCN1C(=O)OC(C)(C)C)C(=O)Nc1ccccc1`, the results for the inhibition in assay [1], in assay [2] and in assay [3] were 44%, 45% and 80%, respectively.
For the compound `CC(=S)NCCCC[C@H](NC(=O)CCc1cccnc1)C(=O)NCC(=O)c1ccccc1`, the inhibition in assay [1] came to 58%; in assay [2] it was 62%; in assay [3] it was 95%.
Regarding `CC(=S)NCCCC[C@H](NC(=O)OCc1ccccc1)C(=O)NCC(N)=O`, the inhibition in assay [1] came out at 72%; in assay [2] it was 77%; in assay [3], 91%.
In the case of `CC(=S)NCCCC[C@H](NC(=O)CCc1ccccc1)C(=O)Nc1cccnc1`, the results for the inhibition in assay [1], in assay [2] and in assay [3] were 21%, 39% and 83%, respectively.
As for `CC(=S)NCCCC[C@H](NC(=O)OCc1ccccc1)C(=O)NCCc1ccccc1`, the inhibition came to 52% in assay [1], 41% in assay [2] and 72% in assay [3].
For the compound `CC(=S)NCCCC[C@H](NC(=O)OC(C)(C)C)C(=O)NCCc1cccnc1`, the inhibition in assay [1] turned out to be 28%; in assay [2], 24%; in assay [3], 41%.
Take `CC(=S)NCCCC[C@H](NC(=O)[C@@H]1CCCN1C(=O)OC(C)(C)C)C(=O)NCC(=O)c1ccccc1`: the inhibition in assay [1] was 95%; in assay [2], 76%; in assay [3], 97%.
The corresponding values for `CC(=S)NCCCC[C@H](NC(=O)OCc1ccccc1)C(=O)NCCc1c[nH]c2ccc(OCc3ccccc3)cc12` are 79%, 68% and 87%.
For `CC(=S)NCCCC[C@H](NC(=O)CCCCCc1ccccc1)C(=O)NCc1ccccc1` the same measures were 71%, 84% and 100%.
On to `CC(=S)NCCCC[C@H](NC(=O)OCc1ccccc1)C(=O)NCC(O)c1ccccc1` (some centres not stated), for which the inhibition in assay [1] is 54%; in assay [2], 45%; in assay [3] it was 77%.
Regarding `CC(=S)NCCCC[C@H](NC(=O)C[C@@H]1NC(=O)[C@H](Cc2ccccc2)NC1=O)C(=O)NCC(=O)c1ccccc1`, the results for the inhibition in assay [1], in assay [2] and in assay [3] were 73%, 61% and 96%, respectively.
Take `CC(=S)NCCCC[C@H](NC(=O)[C@@H]1C[C@@H](O)CN1C(=O)OCc1ccccc1)C(=O)NCc1ccccc1`: the results for the inhibition in assay [1], in assay [2] and in assay [3] were 87%, 93% and 97%, respectively.
For `CC(=S)NCCCC[C@H](NC(=O)[C@@H]1CCCN1)C(=O)Nc1ccccc1` the same measures were 13%, 19% and 86%.
Take `CC(=S)NCCCC[C@H](NC(=O)CCCc1ccccc1)C(=O)NCC(=O)c1ccccc1`: the values for the inhibition in assay [1], in assay [2] and in assay [3] were 76%, 72% and 98%, respectively.
